Measured values published in PMC7606109 (Acta Pharmaceutica Sinica. B, 2020).

Assay: MTT cell toxicity assay
Format: cell-based
Conditions: human, HeLa cells
In short: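 HeLa cells grown in DMEM with 10% heat-inactivated FBS and 1% penicillin/streptomycin, 5% CO2, 37 °C. Exponentially growing cells were seeded at 2–6 × 10^3 per well and left 24 h, then exposed to graded test compound concentrations for 48 h. MTT (5 mg/mL stock) was added for 2–4 h at 37 °C. Formazan was dissolved in DMSO and read at 492 nm. Mean ± SD, n = 3.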

**Q.** Which IC50 at 48 h does the source give for `NS(=O)(=O)NCCNc1nonc1C(=NO)Nc1ccc(F)c(Br)c1` [Epa, Epacadostat] here?
**A.** > 40 µM
